Measles CPE: compounds protecting cells from measles virus cytopathic effect, primary screen, measles RdRp inhibitor project, single point, MLSMR library, absorbance | AID 841, 2007 | protection (pct of control), % at 4 µM | Measles virus-infected cells, CPE protection | 140,000 compounds, 1.5% hits; in the data active means protection mostly above about 24%, no sharp cut-off; inactive means mostly below about 26%
NPY-Y1 PAM-ag: NPY-Y1 receptor potentiators or agonists, primary screen, cell-based | activation, % at 3.6 µM | 220,000 compounds, 0.37% hits | AID 1304, 2008 | NPY-Y1 expressing cells, potentiator/agonist activation | Neuropeptide Y receptor type 1 (Homo sapiens), P25929; in the data active means activation above about 33%, passing the limit was not always enough;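 further: cells stimulated with NPY at EC10 then isoproterenol at EC100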
NPY Y2 blocker: NPY-Y2 receptor antagonists, primary screen, cell-based; Neuropeptide Y receptor type 2 (Homo sapiens), P49146; NPY-Y2 expressing cells, antagonist mode; inhibition, % at 2.7 µM; 140,000 compounds, 0.99% hits; in the data active means inhibition above about 17%
MDM2 E3 inh: MDM2-luciferase reporter signal enhancers, primary screen, MDM2 E3 ligase inhibitor project, cell-based, luminescence, 1536-well; signal enhancement, % at 5 µM; 210,000 compounds, 0.11% hits; E3 ubiquitin-protein ligase Mdm2 (Homo sapiens), Q00987; cell-based MDM2 ubiquitination luciferase reporter, 2 h; 0 = plate control, 100 = twice control, blank-subtracted;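 active means signal enhancement of 30% or more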;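 further: luminescence tracks abundance of the self-degrading MDM2-luciferase fusion protein; higher signal means inhibition of MDM2 E3 ligase activity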
Target sequence (Q00987 whole entry, looked up, the tested form may be a part): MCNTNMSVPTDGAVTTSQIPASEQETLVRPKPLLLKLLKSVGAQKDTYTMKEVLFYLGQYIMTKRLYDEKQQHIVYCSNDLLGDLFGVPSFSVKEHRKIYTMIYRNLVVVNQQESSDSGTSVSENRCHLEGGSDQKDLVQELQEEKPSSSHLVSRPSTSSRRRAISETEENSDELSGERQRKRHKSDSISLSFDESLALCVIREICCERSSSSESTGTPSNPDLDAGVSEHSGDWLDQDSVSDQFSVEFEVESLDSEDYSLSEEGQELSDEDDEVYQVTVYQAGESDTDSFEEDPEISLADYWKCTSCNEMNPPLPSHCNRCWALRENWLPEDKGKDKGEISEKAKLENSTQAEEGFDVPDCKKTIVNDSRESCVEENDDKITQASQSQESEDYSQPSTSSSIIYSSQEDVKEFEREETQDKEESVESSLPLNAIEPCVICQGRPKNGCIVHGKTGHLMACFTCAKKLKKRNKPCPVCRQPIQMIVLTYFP
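Buffer or medium: Cells held in DMEM | Assay system: Stable mammalian line carrying autodegrading MDM2–luciferase fusion reporter | Quantity: 2000 cells/well | Times: 4 h settle plus 2 h compound, 37 °C | Doses: One concentration, 5 µM, with 0.2% DMSO | Technique: Luminescence with SteadyLite reagent, 15 min at room temperature | Benchmarks: Plate controls and plate blanks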
NPY Y1 blocker: NPY-Y1 receptor antagonists, primary screen, cell-based; Neuropeptide Y receptor type 1 (Homo sapiens), P25929; inhibition, % at 3.6 µM; 200,000 compounds, 1% hits; AID 1040, 2008; HEK293-CNG Y1 cells, membrane potential fluorescence; NPY at EC95, then isoproterenol;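 active means inhibition above the campaign mean inhibition of all tested compounds plus 3 SD, cut at about 20% in these data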
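Assay system: HEK293 cells with Y1 receptor plus CNG channel | Probe or stimulus: NPY (25 nM), isoproterenol (1 µM), Ro 20-1724 (25 µM) | Timing: Compound incubation 1 h at room temperature, readout 45 min post-stimulation | Measured by: Membrane-potential fluorescent dye readout | Benchmarks: High control isoproterenol alone, low control NPY with isoproterenol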
NPY-Y2 PAM-ag: NPY-Y2 potentiators or agonists, primary screen, cell-based. cells expressing NPY-Y2, potentiator/agonist read-out. activation, % at 3.6 µM. 220,000 compounds, 0.45% hits; in the data active means activation above about 27%;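 further: cells stimulated with NPY near EC25 plus isoproterenol at EC100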
Of the large screens only hits and unclear results are named; the others gave an inactive call. Sampled rows, rich in hits. Any-hit rate of the full collection: about 2.8%.

CC/C(=N\Nc1ccccc1[N+](=O)[O-])c1ccc(O)cc1	NPY-Y1 PAM-ag 74, NPY-Y2 PAM-ag 47 (no result: Measles CPE, NPY Y2 blocker)
Cc1cc(Oc2ccc(C)c(Cl)c2)nc(SCC(=O)c2ccccc2)n1	NPY Y2 blocker 35, NPY Y1 blocker 34
Oc1cccc(NC(=S)Nc2cccnc2)c1	NPY-Y1 PAM-ag 62, NPY-Y2 PAM-ag 60
CN(C)Cc1ccccc1Cc1ccccc1	Measles CPE 38
CCCSc1nnc(NC(=O)Nc2ccc(F)cc2)s1	Measles CPE 43.0
FC(F)(F)C(F)(F)c1nnc2ccc(-n3ccnc3)nn12	none (no result: Measles CPE, NPY Y2 blocker)
O=C(CN1CCCCC1)Nc1ccccc1-c1ccccc1	none
Cc1ccc(NC(=O)COC(=O)CC2CCCC2)cc1Cl	none (no result: Measles CPE, NPY Y2 blocker)
c1ccc(CSc2ccc(-c3cccs3)nn2)cc1	Measles CPE 27.7
OCCNCc1cc(Br)ccc1OCc1ccc(F)cc1	none (no result: Measles CPE, NPY Y2 blocker)
COC(=O)C1=C(O)CSC1=Nc1ccccc1	none
CCOc1ccccc1CN1CCN(Cc2[nH]c3ccccc3c2C)CC1CCO (stereo unspecified)	NPY Y1 blocker 21.0 (no result: Measles CPE, NPY Y2 blocker)
CCOC(=O)N1CCN(CC(O)COC(CC)c2ccccc2)CC1 (stereo unspecified)	Measles CPE 46.8
Cc1ccc(OCC(=O)O/N=C(\N)Cc2ccc(Cl)cc2)cc1	NPY Y2 blocker 21.0, NPY Y1 blocker 22.2
CNC(=O)NC(=O)COC(=O)c1n[nH]c2ccccc12	none (no result: Measles CPE, NPY Y2 blocker, NPY Y1 blocker)
C=CCN=c1scc(-c2ccccc2)n1/N=C/c1ccccn1	Measles CPE 50
CCOCCCNC(=O)c1c[nH]c2c(CC)cccc2c1=O	none (no result: Measles CPE, NPY Y2 blocker)
CCOC(=O)C1=C(CC)Nc2ccccc2N/C1=N\S(=O)(=O)c1ccc2ccccc2c1	none (no result: Measles CPE, NPY Y2 blocker)
O=C(Cc1ccccc1)Nc1nc(-c2cccs2)cs1	Measles CPE 62.3
O=C(Cc1cccs1)N(Cc1cccs1)C1(C(=O)NC2CCCCC2)CCCCC1	NPY Y2 blocker 37, NPY Y1 blocker 52
Nc1c(C2=NCCO2)nnn1Cc1ccccc1	Measles CPE 41
CCCCc1c(O)nc(SCC(=O)Nc2ccc3c(c2)CCC3)[nH]c1=O	Measles CPE 49
CC(=O)Nc1nonc1-c1nc2ccccc2n1CCC(C)C	NPY Y2 blocker 18, NPY Y1 blocker 43
CC(C)=CC(=O)Nc1nnc(C)s1	Measles CPE 38
O=C(c1cncs1)N1CCCC(CNS(=O)(=O)c2cccs2)C1 (stereo unspecified)	none (no result: Measles CPE, NPY Y2 blocker)
O=C(CCOc1ccccc1)Nc1ccc(S(=O)(=O)N2CCCC2)cc1	none
CC1(C)C/C(=N\NC(=S)Nc2ccccc2F)c2cc(O)ccc2O1	none (no result: Measles CPE, NPY Y2 blocker)
O=S(=O)(NCCCCCNS(=O)(=O)c1ccccc1)c1ccccc1	none
Cc1cccc(C(=O)Nc2ccc(NC(=O)Cc3ccc(Cl)cc3)cc2)c1	none
CC(=O)Nc1ccc(NC(=O)CSc2nc3ccccc3o2)cc1	none
Cc1nc(-c2ccccc2)sc1C(=O)CSc1ccccc1	NPY Y2 blocker 24, NPY Y1 blocker 21
O=S(=O)(NCCCc1ccccc1)c1ccccc1	Measles CPE 34.6
COCCNC(=O)COc1cccc2c1OC(C)(C)C2	none (no result: Measles CPE, NPY Y2 blocker)
Cc1ccc(C(=O)Nc2nc3ccccc3n3nnnc23)cc1	Measles CPE 21
O=C(O)Cc1ccc2oc(-c3cccnc3)nc2c1	none (no result: Measles CPE, NPY Y2 blocker)
COC(=O)C(O)(NC(=O)c1ccncc1)C(F)(F)F (stereo unspecified)	none (no result: Measles CPE, NPY Y2 blocker, MDM2 E3 inh, NPY Y1 blocker)
CC(C)(C)c1ccc(OCC(O)CNC(=O)c2ccccc2C(=O)O)cc1 (stereo unspecified)	none (no result: Measles CPE, MDM2 E3 inh)
O=C(CSc1n[nH]c(-c2cccs2)n1)NCc1ccc2c(c1)OCO2	Measles CPE 11.8
COC(=O)CSc1nc(N)c2c3c(sc2n1)C(c1ccccc1)SC(c1ccccc1)C3 (stereo unspecified)	NPY-Y1 PAM-ag 81, NPY-Y2 PAM-ag 56
Cc1cc(S(=O)(=O)NCC(c2ccccc2)c2ccccc2)ccc1-n1cnnn1	Measles CPE 23
Cc1nnc(NC(=O)CSc2ccc3nnc(-c4cccnc4)n3n2)s1	none (no result: Measles CPE, NPY Y2 blocker)
COc1ccc(N2C(=O)[C@@H]3Cc4ccccc4CN3C2=O)cc1	Measles CPE 31.5
O=C(COc1ccccc1)Nc1ccccc1N1CCCCC1	none
Cc1ccc(SCC(=O)Nc2ccc(S(N)(=O)=O)cc2)cc1	none (no result: Measles CPE, NPY Y2 blocker)
NC(=O)C(c1ccccc1)C1CCCC1 (stereo unspecified)	none
CC(=O)NC1C(=O)N(CCc2ccccc2)c2ccc(Br)cc21 (stereo unspecified)	NPY Y2 blocker 23, NPY Y1 blocker 23
CCCn1c(=O)c2ccccc2n2c(SCc3cc(=O)n4ccsc4n3)nnc12	NPY Y1 blocker 21 (no result: Measles CPE, MDM2 E3 inh)
COCCn1nnnc1C(C(C)C)N1CCSCC1 (stereo unspecified)	none (no result: Measles CPE, NPY Y2 blocker)
Cc1ccc(CN2CC34C=CC(O3)C(C(=O)NCc3ccco3)C4C2=O)cc1 (stereo unspecified)	Measles CPE 30
N/C(=N\NC(=O)c1cccs1)c1cc2cc(Cl)ccc2oc1=O	none (no result: Measles CPE, NPY Y2 blocker, MDM2 E3 inh, NPY Y1 blocker)
CCc1ccc2c(c1)C(c1ccc([N+](=O)[O-])cc1)=NNC(c1ccc(Br)cc1)=N2	none
O=C(NC(=S)Nc1ccc(Cc2ccncc2)cc1)c1ccc(F)cc1	none (no result: Measles CPE, NPY Y2 blocker)
Cc1ccc2c(c1)C(c1ccc([N+](=O)[O-])cc1)=NNC(c1ccc(Br)cc1)=N2	NPY Y2 blocker 17, NPY Y1 blocker 25
O=C(COC(=O)c1n[nH]c2ccccc12)NC(=O)NCc1ccco1	Measles CPE 25
CCOc1ccc(CCn2c(-c3ccco3)nc3ccccc3c2=O)cc1OCC	Measles CPE 44
CC(=O)Nc1nc(C2COc3ccccc3O2)cs1 (stereo unspecified)	none
Cc1cc(C)c(OCCNC(=O)c2ccccc2Sc2ccccc2C#N)c(C)c1	none
CCOC(=O)Cn1c(=O)oc2cc(S(=O)(=O)Nc3c(C)cc(C)cc3C)ccc21	NPY-Y1 PAM-ag 37.9
CCC(C(=O)Nc1cccc(C(F)(F)F)c1)c1ccccc1 (stereo unspecified)	NPY Y1 blocker 20.3
CC(C)Cc1cc(C(=O)O)n[nH]1	Measles CPE 19

Bioassay records from PubChem BioAssay.
